Compounds with a hit are over-represented: about 1.9% of the library has one in this group of screens.
Htt clearance – clearance of mutant huntingtin inclusions, primary screen, imaging, HeLa Exon1htt(103Q)mCFP, confocal imaging; aggregate imaging; zero = plate's median compound well; inhibition, % at 1.5 µM; 0.42% of 47,000 active;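 active = inhibition of aggregate fluorescence above about 70%, also judged a hit by eye on the cell image, limit read from the data, passing the limit was not always enough; inconclusive = no rule stated for this call; inactive = not judged a hit on image review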;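 also: cells exposed to compound for three days before fixation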
Jurkat viability – cytotoxicity toward Jurkat T cells, primary screen, cytotoxicity control, cell-based, Jurkat E6.1, 60K MLSMR library | Jurkat E6.1 viability, ATP luminescence, 48 h | inhibition, % at 4 µM | 1.2% of 56,000 active | AID 463, 2006;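 active = inhibition above the mean inhibition of all tested compounds plus 3 SD, cut at about 28% in these data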
HER2 expr 66K – inhibitors of Her2 protein expression, primary screen, SKBR-3 cells, AlphaScreen, 66K library; SKBR-3 HER2 protein level, 18-24 h; active compounds read low; HER2 level % of control, % at 10 µM; 0.69% of 65,000 active; AID 645, 2007;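 active = HER2 level under 5% of the carrier-only control; inconclusive = no clear call, values can overlap the other calls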;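 also: 100% = DMSO carrier and 0% = 500 nM PU-H71 HSP90 inhibitor; lower value means stronger loss of Her2 protein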
SKBR3 24h inh – SK-BR-3 proliferation inhibitors, primary screen, cell-based, human, 24 h; SK-BR-3 viability, CellTiter-Glo ATP luminescence; active compounds read low; viability, % at 10 µM; 0.47% of 41,000 active; AID 847, 2007;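 active = viability at or below the median of all test compounds minus 3 SD, in both replicates if run twice, cut at about 45% in these data; inconclusive = duplicate replicates that disagree with each other; inactive = viability above that cutoff in every replicate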;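 also: 100% = median untreated cell wells and 0% = median positive control drug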
HEK293 NFkB inh – inhibitors of PMA/ionomycin-induced NF-kB reporter, primary screen, antigen receptor NF-kB inhibitor project, cell-based, HEK-293 luciferase reporter, luminescence | HEK-293 NF-kB luciferase reporter | inhibition, % at 3 µM | 0.21% of 62,000 active;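 active = inhibition above the mean of all tested compounds plus 3 SD, cut at about 40% in these data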;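 also: 0% = stimulated DMSO wells and 100% = 10 µM reference inhibitor 5653914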
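Signal: luciferase luminescence; Material: HEK-293 cells with stable firefly luciferase reporter driven by four HIV NF-kB elements; Probe or stimulus: PMA with ionomycin; Replication: tested once; Times: 1 h compound pretreatment, then 16 h stimulation at 37 °C, 5% CO2; Benchmarks: DMSO and 10 µM reference inhibitor; Evaluation: per-plate % inhibition versus controls.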
Active calls of the source: *; ? = inconclusive; nt = not tested or not shown.

SMILES	Htt clearance	Jurkat viability	HER2 expr 66K	SKBR3 24h inh	HEK293 NFkB inh
CCc1ccc2oc(-c3cc(N)cc(C)c3O)nc2c1	25	47*	71	86	33
CCC1Oc2ccccc2N(CC(=O)Nc2ccc3c(c2)OCCO3)C1=O (configuration not stated)	nt	nt	90	81	4
COc1cccc(-n2c(SCC(=O)O)nnc2-c2cccnc2)c1	nt	3	-18*	78	14
CCOc1cc(C(=O)NCCOC)ccc1OC	12	3	-8.0*	114	4
CC1(C)CC(=O)C(C=NCC2CCN(C(=O)Nc3ccc(Cl)c(Cl)c3)CC2)=C(O)C1	43	nt	nt	nt	nt
COC(=O)C1CN(S(=O)(=O)c2ccccc2)CCN1S(=O)(=O)c1ccccc1 (configuration not stated)	-29	nt	nt	nt	nt
CN(C)c1ccc(C2N(c3cccc(Cl)c3)C(=O)C3CCCN32)cc1 (configuration not stated)	nt	-8	96	nt	4
CCOC(=O)c1c(C)c(C(=O)Nc2ccc(N(C)C)cc2)c(C)n1CC	12	59*	77	nt	18
COc1ccc(-c2nnc3ccc(SCC(=O)N4CCN(c5ccccc5)CC4)nn23)cc1OC	nt	-1	85	nt	6
OC(CN1CCN(c2cccc(C(F)(F)F)c2)CC1)c1c[nH]c2ccccc12 (configuration not stated)	-27	22	-22*	75	12
Cc1ccc(NC2OC(C(O)CO)C(O)C2O)cc1[N+](=O)[O-] (configuration not stated)	-8	nt	nt	nt	nt
CC1CCN(c2ccc(C(=O)O)cc2N)CC1	nt	0	84	43*	3
CCCCOCP(=O)(CCCC)COCCCC	14	-3	101	nt	19
CCn1nnc(-c2ccccc2NC(=O)c2cccc(-n3cnnn3)c2)n1	15	-5	89	42*	10
O=C(CSCc1cccc(Cl)c1)N1CCN(Cc2ccc3c(c2)OCO3)CC1	-16	nt	nt	nt	nt
O=C1CCCC(O)=C1C=Nc1ccc(O)cc1	nt	10	124	nt	15
O=S1(=O)C=C(Sc2nnc(-c3ccccc3)o2)c2ccccc21	nt	101*	-9.4*	1.4*	12
Nc1sccc1C(=O)c1ccccc1	-3	-8	96	85	0
Cc1cccc2nc(Cn3c(=O)n(CCC(=O)NCc4ccco4)c(=O)c4ccccc43)cc(=O)n12	nt	11	71	79	13
Clc1ccc(Cc2nn3c(Cn4nnc5ccccc54)nnc3s2)cc1	-18	3	76	86	3
O=C(CCn1c(=S)[nH]c2ccccc2c1=O)N1CCN(c2ccccn2)CC1	nt	nt	119	nt	4
O=C(CS(=O)(=O)Cc1ccccc1)N1CCN(c2cccc(C(F)(F)F)c2)CC1	-79	1	120	94	-8
Clc1ccc2c(c1)C(N1CCNCC1)=Nc1ccccc1O2	nt	nt	101	87	nt
CC(Cc1c[nH]c2ccccc12)NC(=O)C1CCCNC1=O (configuration not stated)	87*	-3	103	96	7
COc1ccc(CCNC(=O)CSc2nc(N)c(C#N)c(-c3cccs3)c2C#N)cc1OC	72*	6	1.8*	59	14
SMILES	Htt clearance	Jurkat viability	HER2 expr 66K	SKBR3 24h inh	HEK293 NFkB inh
COc1ccc(-n2nnnc2S(=O)(=O)CC(=O)N2CCCCC2)cc1	nt	23	-29*	nt	17
COC(=O)C1=C(N)Oc2cc(N(C)C)ccc2C1c1ccccc1OC (configuration not stated)	nt	75*	104	nt	28
COc1ccc(-n2nnnc2-c2cccc(OC)c2)cc1	nt	78*	69	127	21
CC(=O)C1C(c2ccccc2Cl)NC(=O)NC1(O)C(F)(F)F (configuration not stated)	nt	2	84	nt	8
O=C(CS(=O)(=O)c1ccccc1)N1CCCCCC1	-10	-1	108	105	-13
CC1CCC2(CC1)C(Nc1cccc(Cl)c1)=NC(=S)N2CC#N (configuration not stated)	9	nt	nt	nt	nt
COc1cccc(N2CCN(c3ncnc4c3[nH]c3ccc(F)cc34)CC2C)c1 (configuration not stated)	nt	nt	-26*	5.7*	nt
O=C(Oc1ccc(Cl)c2cccnc12)N1CCOCC1	-60	1	1.0*	63	3
c1cc(-c2nnc3n2CCCCC3)ccn1	nt	3	141	nt	7
C#CCNc1nc(CC)nc2c1nnn2Cc1ccccc1F	-18	0	74	97	15
CCN1CCN(c2ncc(C(=O)Nc3cc(Cl)ccc3OC)c3ccccc23)CC1	nt	11	63	33*	23
O=C(NCc1ccc(Cl)cc1)c1noc2c1CCCC2	nt	2	89	85	7
Cc1nc(Nc2nc(=O)c3ccccc3n2C)nc2c(C)cccc12	22	-2	69	85	-5
CCC(Sc1nnnn1-c1ccccc1)C(=O)Nc1nc2ccccc2s1 (configuration not stated)	nt	nt	70	79	11
Cc1ccc(OCCN2CCN(C(=O)CCC(=O)Nc3nnc(C(C)C)s3)CC2)cc1	-3	55*	75	84	7
CCOC(=O)C1C(c2ccccc2Cl)NC(=O)N(C)C1(O)C(F)(F)F (configuration not stated)	-15	-2	-28*	84	5
COc1ccc(Cl)c(Cn2c(NCc3ccco3)nc3c2c(=O)n(C)c(=O)n3C)c1	nt	6	-26*	81	28
CCN1C(=O)CC(C(=O)Nc2ccc(F)cc2)SC1=Nc1ccc2c(c1)OCO2 (configuration not stated)	-11	3	-27*	nt	10
CCC(=O)OC1=C2C(=Nc3c(c(=O)n(C)c(=O)n3C)C2c2ccccc2)c2ccccc21 (configuration not stated)	nt	nt	131	97	nt
Cc1cc2c(N=O)c(NO)ccc2[nH]1	24	75*	34	60	9
O=C(Cc1ccc(F)cc1)Nc1c2c(nn1-c1cccc(Cl)c1)CS(=O)C2 (configuration not stated)	25	-2	115	36*	14
CCC1CCCCN1C(=O)CSc1nc(N)c(NC(=O)c2ccc(OC)c(OC)c2)c(=O)[nH]1 (configuration not stated)	-98	0	92	nt	11
Cc1cc(OCC(=O)Nc2ccc3oc(-c4ccncc4)nc3c2)ccc1Cl	nt	nt	95	89	nt
CCOC(=O)CSc1nnc(-c2ccc(NS(=O)(=O)c3ccc(C)cc3)cc2)o1	-40	5	-1.4*	nt	16
COC(=O)C1=CNC=C(C(=O)OC)C1c1ccc(C(=O)OC)cc1	nt	6	83	92	14
CC(=O)N(C(C)=O)C1=C(C#N)C2(CCCCC2)Cc2ccccc21	-27	nt	nt	nt	nt

Screening data as filed in PubChem BioAssay.
